Laboratory results taken from ChEMBL document CHEMBL1123803, “Synthesis and biological activities of pseudopeptide analogues of the C-terminal heptapeptide of cholecystokinin. On the importance of the peptide bonds” (J Med Chem, 1987).

Species: Rattus norvegicus
Assay: Activity on Amylase release from rat pancreatic acini was determined
Type: functional
Summary of the method: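 Dispersed rat pancreatic acini (about 1 mg protein/mL) in Hepes pH 7.4 standard incubation solution with 1% BSA, 1 mM calcium, 5 mM theophylline, gassed 95% O2/5% CO2; incubated 30 min at 37 °C across a concentration range. Amylase measured with Phadebas reagent; release = with minus without secretagogue, as percent of maximal CCK-8 stimulation. Duplicates, means of at least three experiments.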

## CCCC[C@H](NC(=O)[C@H](Cc1ccc(OS(=O)(=O)O)cc1)NC(=O)[C@H](CC(=O)O)NC(=O)OC(C)(C)C)C(=O)NCC(=O)N[C@@H](Cc1c[nH]c2ccccc12)C(=O)N[C@@H](CCCC)C(=O)N[C@@H](CC(=O)O)C(=O)N[C@@H](Cc1ccccc1)C(N)=O
  conc. for maximal amylase release: 300 pM
